Compound activity (PubChem)
Only some compounds are listed: those with a hit (about 5.8% of all), similar ones and a draw of the others.
GASC1 inh = inhibitors of GASC-1 (KDM4C) histone demethylase, primary screen, biochemical, single concentration HTS; inhibition, % at 12.5 µM; GST-KDM4C 2-372, H3K9me3 peptide, LANCE TR-FRET; AID 720574, 2013; Lysine-specific demethylase 4C (Homo sapiens), Q9H3R0; 96,000 compounds, 0.15% hits;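 active = mean replicate inhibition above about 25%, with at least 55% of replicates also reaching it, limit read from the data, passing the limit was not always enough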
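System: N-terminal GST-fused human GASC-1 (KDM4C) fragment, residues 2-372; amount: enzyme final amount 10 nM; incubation: reaction 30 min RT, detection step 1 h RT; medium: HEPES buffer, pH 7.5, plus ascorbate; technique: LANCE TR-FRET, Eu antibody, ULight-streptavidin, EDTA, ex 340 nm, em 618/671 nm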
Pf Dd2 growth = P. falciparum Dd2 growth inhibitors, primary screen, SYBR Green fluorescence, single dose replicates; 72 h; active compounds read low; 94,000 compounds, 2.3% hits; AID 1159554, 2015; activity change, % at 10 µM; in the data active = activity change below about -80%
IDH1 mut inh = inhibitors of IDH1 R132H reductase, primary screen, biochemical, plate reader, single point | Isocitrate dehydrogenase [NADP] cytoplasmic (Homo sapiens), O75874 | diaphorase/resazurin fluorescence, 60 min | inhibition, % at 10 µM | 70,000 compounds, 0.18% hits | AID 624101, 2012; in the data active = inhibition above about 34%
Target sequence (O75874 whole entry R132H): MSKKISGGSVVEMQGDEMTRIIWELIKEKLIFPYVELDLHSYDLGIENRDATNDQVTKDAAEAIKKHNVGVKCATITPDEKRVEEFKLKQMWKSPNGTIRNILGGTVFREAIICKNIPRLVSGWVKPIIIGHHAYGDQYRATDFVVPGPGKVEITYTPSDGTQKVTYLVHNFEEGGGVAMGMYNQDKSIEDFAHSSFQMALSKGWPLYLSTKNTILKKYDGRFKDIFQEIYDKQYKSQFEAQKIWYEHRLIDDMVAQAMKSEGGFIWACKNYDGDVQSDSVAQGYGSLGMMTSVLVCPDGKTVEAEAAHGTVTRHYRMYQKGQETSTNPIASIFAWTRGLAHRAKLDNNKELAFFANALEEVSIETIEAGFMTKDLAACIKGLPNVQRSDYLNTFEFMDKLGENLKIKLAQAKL
T cruzi growth = T. cruzi intracellular proliferation inhibitors, primary screen, cell-based, beta-gal Tulahuen parasites, NIH3T3 host, luminescence; 77,000 compounds, 5.9% hits; T. cruzi beta-gal in NIH3T3, GalScreen luminescence, 90 h; AID 624255, 2012; inhibition, % at 8.34 µM;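 active = mean inhibition above about 93%, with at least 55% of replicates each passing it, limit read from the data, passing the limit was not always enough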
Hits are given with their value; i = inactive; ? = inconclusive; nt = not tested or not shown; ! = not active in a repeat.

SMILES	GASC1 inh	Pf Dd2 growth	IDH1 mut inh	T cruzi growth
C[C@H](CO)N1C[C@H](C)[C@@H](CN(C)C(=O)Nc2ccc3c(c2)OCO3)Oc2ccc(NC(=O)Nc3ccccc3)cc2CC1=O	i	-83	i	i
O=[N+]([O-])c1nn(-c2ccc(Cl)cc2)n(O)c1=NCC1CCCO1 (stereo unspecified)	nt	nt	i	nt
C[C@H](CO)N1C[C@H](C)[C@@H](CN(C)C(=O)Nc2ccccc2)Oc2ccc(NC(=O)Nc3ccc4c(c3)OCO4)cc2CC1=O	i	i	i	i
CCCC#Cc1ccc2c(c1)O[C@@H](CN(C)S(C)(=O)=O)[C@@H](C)CN([C@H](C)CO)S2(=O)=O	41.2	i	i	i
COc1cccc(NC(=O)N(C)C[C@H]2Oc3cc(C#Cc4ccccc4)ccc3S(=O)(=O)N([C@@H](C)CO)C[C@@H]2C)c1	i	-82	nt	121
C[C@H]1CN([C@@H](C)CO)C(=O)c2ccccc2-c2ccccc2CO[C@@H]1CN(C)Cc1ccc(Cl)c(Cl)c1	i	-85	nt	nt
C[C@H]1CN([C@@H](C)CO)S(=O)(=O)c2ccc(Br)cc2O[C@H]1CN(C)Cc1ccccc1F	i	i	nt	nt
CCOc1ccccc1NC(=O)Cn1cnc2scc(-c3ccc(Cl)cc3)c2c1=O	nt	nt	i	nt
C[C@H]1CN([C@@H](C)CO)S(=O)(=O)c2ccc(C#Cc3ccccc3F)cc2O[C@H]1CN(C)C(=O)Cc1ccncc1	i	i	nt	nt
Cc1ccc(-n2c(SCC(=O)Nc3ccc(F)c(Cl)c3)nnc2-c2ccco2)cc1	nt	nt	i	nt
O=C1NC(=O)C(C(CC(=O)c2ccccc2)c2ccccc2Br)C(=O)N1 (stereo unspecified)	nt	nt	i	nt
CS(=O)(=O)N(CC(=O)Nc1ccc(I)cc1)Cc1ccccc1	nt	nt	i	nt
COc1ccccc1C#Cc1ccc([C@@H]2[C@@H](C#N)N(C(=O)C3CCCCC3)[C@H]2CO)cc1	nt	-90.6	nt	i
Cc1ccc(-c2ccc([C@H]3[C@@H](CO)N4CCCCN(S(=O)(=O)c5ccccc5C)C[C@@H]34)cc2)cc1	i	i	nt	i
O=C(CCCCC(=O)NN=C1CCCCCC1)NO	nt	nt	i	nt
C[C@H]1CN([C@@H](C)CO)C(=O)c2c(c3ccccc3n2C)-c2ccccc2CO[C@@H]1CN(C)C(=O)Nc1cccc(Cl)c1Cl	i	-84	nt	nt
N#C[C@@H]1[C@@H](c2ccc(-c3ccc(F)cc3)cc2)[C@@H](CO)N1C(=O)Cc1ccccc1	i	i	i	i
C[C@H]1CN([C@@H](C)CO)S(=O)(=O)c2ccc(/C=C/c3ccccc3)cc2O[C@@H]1CN(C)C(=O)c1ccccc1	i	i	i	125.1
O=C(COc1cccc2ccccc12)Nc1cc([N+](=O)[O-])ccc1O	nt	nt	i	nt
COc1ccc2c3c(n(C)c2c1)[C@H](CO)N(Cc1ccc2c(c1)OCO2)CC31CN(C(=O)c2ccc3c(c2)OCO3)C1	i	-88	nt	nt
C/C=C/c1ccc2c(c1)[C@@H]1[C@@H](CCN1S(=O)(=O)c1ccccc1C)[C@H](CO)N2	i	-85.6	nt	nt
Cc1ccc(C(C)C)cc1OCC(O)Cn1c(C)nc2ccccc21 (stereo unspecified)	nt	nt	i	nt
Cc1ccc(-c2ccc3c(c2)O[C@@H](CN(C)C(=O)Nc2ccccc2)[C@H](C)CN([C@H](C)CO)S3(=O)=O)cc1	i	i	i	nt
COc1ccc(CN2C[C@H](C)[C@@H](OC)CN(C)C(=O)c3cc(NC(=O)c4nc5ccccc5s4)ccc3OC[C@@H]2C)cc1	i	-85.2	i	nt
C[C@@H]1CN([C@H](C)CO)C(=O)c2c(c3ccccc3n2C)-c2ccccc2CO[C@@H]1CN(C)Cc1ccc(Cl)c(Cl)c1	i	-84.5	nt	nt
SMILES	GASC1 inh	Pf Dd2 growth	IDH1 mut inh	T cruzi growth
COC(=O)c1c(-c2cccc(C)c2)csc1NC(=O)c1ccccc1[N+](=O)[O-]	nt	nt	i	nt
C[C@H](CO)N1C[C@H](C)[C@H](CN(C)S(=O)(=O)c2ccccc2)Oc2ccc(NC(=O)Cc3cn(C)c4ccccc34)cc2C1=O	nt	-92.9	nt	i
CN(C)C(=O)c1cccc(-c2ccc([C@@H]3[C@@H](CO)N4CCCCN(C(=O)C5CCC5)C[C@H]34)cc2)c1	i	i	nt	i
CC(C)C#Cc1ccc2c(c1)O[C@@H](CN(C)C)[C@@H](C)CN([C@H](C)CO)S2(=O)=O	60.3	i	74.5	nt
Cc1ccc(S(=O)(=O)N(C)C[C@H]2OCCCC[C@@H](C)Oc3ccc(NC(=O)Nc4ccc(C(F)(F)F)cc4)cc3C(=O)N([C@H](C)CO)C[C@@H]2C)cc1	i	i	nt	nt
O=C(Cc1cccnc1)N1CC[C@H]2[C@H](CO)Nc3ccc(C#Cc4cccc(F)c4)cc3[C@H]21	i	-83.8	nt	nt
C[C@@H]1CCCCO[C@H](CN(C)Cc2ccc3c(c2)OCO3)[C@@H](C)CN([C@@H](C)CO)C(=O)c2cc(NC(=O)Nc3cccc4ccccc34)ccc2O1	i	-88	i	i
CC(C(=O)Nc1cc(Cl)ccc1O)N1C(=O)c2ccccc2C1=O (stereo unspecified)	nt	nt	i	nt
C[C@@H]1CN([C@@H](C)CO)C(=O)Cc2cc(NC(=O)Nc3ccccc3)ccc2O[C@H]1CN(C)Cc1ccc(Oc2ccccc2)cc1	i	-87	i	i
C[C@@H]1CN([C@@H](C)CO)C(=O)Cc2cc(NC(=O)Nc3ccccc3)ccc2O[C@H]1CN(C)Cc1ccc(-c2ccccc2)cc1	i	-88	i	i
Cc1cc(Cl)ccc1NC(=O)CN(c1ccc(Cl)cc1)S(C)(=O)=O	nt	nt	i	nt
N#Cc1ccc(-c2ccc(C3[C@@H]4CN(C(=O)c5ccncc5)C[C@H]3N4)cc2)cc1 (stereo partly specified)	39!	i	nt	nt
COc1cccc(CN2C[C@@H]3N[C@H](C2)C3c2ccc(-c3ccncc3)cc2)c1 (stereo partly specified)	i	-89!	nt	nt
CCCC[C@H](O)[C@@H]1CC(OC)=CC(=O)O1	nt	nt	i	nt
CCOC(=O)c1c(NC(=S)NCc2ccco2)sc2c1CCCCCC2	nt	nt	i	nt
C[C@@H]1CCCCO[C@H](CN(C)C)[C@H](C)CN([C@H](C)CO)C(=O)c2cc(NC(=O)Nc3cccc4ccccc34)ccc2O1	i	-85.8	i	i
O=C(CCCN1C(=O)c2ccccc2C1=O)Nc1ccccc1Cl	nt	nt	i	nt
CCCN(C)C[C@@H]1OCCCC[C@@H](C)Oc2ccc(NC(=O)Nc3cccc4ccccc34)cc2C(=O)N([C@H](C)CO)C[C@@H]1C	i	?	i	i
